Consider 1 compound from ChEMBL document CHEMBL5032502, “Syntheses, Biological Evaluations, and Mechanistic Studies of Benzo[c][1,2,5]oxadiazole Derivatives as Potent PD-L1 Inhibitors with In Vivo Antitumor Activity” (J Med Chem, 2021).

The structures appear in SMILES notation. Active and inactive are the calls of the source. The calls are words filed in the database; no cut-off is given here. Bounds are passed on as bounds.

Data set [1] is described as follows: AUC (0 to t) in Sprague-Dawley rat at 10 mg/kg, po measured upto 24 hrs by LC-MS analysis. The format is ADME, organism-based. On the set-up: route oral, dose 10 mg/kg, time <=24. The conditions noted are these: in vivo. Summed up:
(§1)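 Male animals fasted 12 h before dosing. Plasma levels measured by LC-MS, with the prodrug quantified as the parent acid. Mean ± SEM, n = 3.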

The nature of data set [2]: Cmax in Sprague-Dawley rat at 10 mg/kg, po measured upto 24 hrs by LC-MS analysis. The format is ADME, organism-based. On the set-up: route oral, dose 10 mg/kg, time <=24. The conditions noted are these: in vivo. Summed up: as §1
In data set [3] the target is Programmed cell death protein 1/Programmed cell death 1 ligand 1 (Homo sapiens) (UniProt Q15116+Q9NZQ7). The conditions noted are these: Jurkat, time 6.0 hrs.
The nature of data set [4]: Oral bioavailability in Sprague-Dawley rat at 10 mg/kg measured upto 24 hrs by LC-MS analysis. The conditions noted are these: in vivo. The format is ADME, organism-based. Summed up:
(§2)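 Male Sprague-Dawley rats or C57BL/6 mice fasted 12 h before dosing, given oral (po) or intravenous (iv) doses. Plasma levels measured by LC-MS. Parameters reported as mean ± SEM, n = 3.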

Data set [5] is described as follows: Cmax in Sprague-Dawley rat at 2 mg/kg, iv measured upto 24 hrs by LC-MS analysis. The format is ADME, organism-based. On the set-up: route intravenous, dose 2 mg/kg, time <=24. The conditions noted are these: in vivo. Summed up:
as §1

In a further data set the test system is MC-38. The experiment in a line: Cytotoxicity against mouse MC38 cells assessed as inhibition of cell viability at 0.1 to 10 uM incubated for 24 hrs by MTT assay. The format is functional, cell-based. The conditions noted are these: dose 0.1-10 µM. Summed up: (§3)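 PD-L1⁺/aAPC/CHO-K1 cells (2000/well) or MC38 cells (5000/well) allowed to adhere for 12 h, then exposed to compound in medium with 1% final DMSO for 24 h. MTT added for 4 h, medium replaced with DMSO, absorbance read.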
(Tetrazolium dyes change colour on reduction, which living cells bring about.)

The next data set has as its system Jurkat. As to the kind of experiment: Cytotoxicity against human Jurkat cells expressing PD-1/NFAT/Luc assessed as inhibition of cell viability at 0.1 to 10 uM incubated for 24 hrs by CCK8 assay. The format is functional, cell-based. The conditions noted are these: dose 0.1-10 µM. Summed up: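 PD-1⁺/NFAT-luc/Jurkat cells seeded at 20 000 per well, treated with compound in medium with 1% final DMSO for 24 h. CCK8 added for 4 h, then absorbance read.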

In another data set the test system is CHO-K1. The experiment in a line: Cytotoxicity against CHO-K1 cells expressing PD-L1/aAPC assessed as inhibition of cell viability at 0.1 to 10 uM incubated for 24 hrs by MTT assay. The format is functional, cell-based. The conditions noted are these: Cricetulus griseus, dose 0.1-10 µM. Summed up:
as §3

Data set [6] can be described thus: Half life in Sprague-Dawley rat at 10 mg/kg, po measured upto 24 hrs by LC-MS analysis. The format is ADME, organism-based. The conditions noted are these: in vivo. Summed up: as §1
Data set [7] has as its target Voltage-gated inwardly rectifying potassium channel KCNH2 (Homo sapiens, UniProt Q12809). As to the kind of experiment: Inhibition of human ERG.
Data set [8] can be described thus: Clearance in Sprague-Dawley rat at 2 mg/kg, iv measured upto 24 hrs by LC-MS analysis. The conditions noted are these: in vivo. The format is ADME, organism-based. Summed up:
as §1

In data set [9] the target is Programmed cell death protein 1 (Homo sapiens) (UniProt Q15116). The experiment in a line: Binding affinity to human PD-1 assessed as dissociation constant by surface plasmon resonance analysis. Summed up: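 His-tagged human PD-L1 IgV or Fc-tagged human PD-1 IgV immobilized on a CM5 chip by amine coupling in 10 mM sodium acetate, pH 4.5. Compound serially diluted in PBS with 0.05% Tween 20 and 5% DMSO and flowed over the chip. KD fitted by instrument software, mean ± SEM of two to three independent experiments.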
Sequence of Programmed cell death protein 1 (Homo sapiens) (Q15116 whole entry): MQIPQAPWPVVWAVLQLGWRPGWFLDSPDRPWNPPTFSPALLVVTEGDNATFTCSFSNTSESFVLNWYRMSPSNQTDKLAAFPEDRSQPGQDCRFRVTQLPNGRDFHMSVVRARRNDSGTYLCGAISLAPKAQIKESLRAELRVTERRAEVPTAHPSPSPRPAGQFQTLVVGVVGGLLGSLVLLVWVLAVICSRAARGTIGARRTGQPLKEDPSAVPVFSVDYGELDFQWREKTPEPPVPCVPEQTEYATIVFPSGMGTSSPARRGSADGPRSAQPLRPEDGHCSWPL
(In general: In SPR one partner is held on a chip, and binding of the other changes the refractive index at the surface.)

A short description of data set [10]: Tmax in Sprague-Dawley rat at 10 mg/kg, po measured upto 24 hrs by LC-MS analysis. The format is ADME, organism-based. The conditions noted are these: in vivo. Summed up:
as §2

Data set [11] is described as follows: Half life in Sprague-Dawley rat at 2 mg/kg, iv measured upto 24 hrs by LC-MS analysis. The format is ADME, organism-based. The conditions noted are these: in vivo. Summed up: as §1
Data set [12] can be described thus: AUC (0 to t) in Sprague-Dawley rat at 2 mg/kg, iv measured upto 24 hrs by LC-MS analysis. The format is ADME, organism-based. Set-up: route intravenous, dose 2 mg/kg, time <=24. The conditions noted are these: in vivo. Summed up: as §1
Data set [13] in a line: Tmax in Sprague-Dawley rat at 2 mg/kg, iv measured upto 24 hrs by LC-MS analysis. The format is ADME, organism-based. The conditions noted are these: in vivo. Summed up: as §2

Sequence of Voltage-gated inwardly rectifying potassium channel KCNH2 (Q12809 whole entry): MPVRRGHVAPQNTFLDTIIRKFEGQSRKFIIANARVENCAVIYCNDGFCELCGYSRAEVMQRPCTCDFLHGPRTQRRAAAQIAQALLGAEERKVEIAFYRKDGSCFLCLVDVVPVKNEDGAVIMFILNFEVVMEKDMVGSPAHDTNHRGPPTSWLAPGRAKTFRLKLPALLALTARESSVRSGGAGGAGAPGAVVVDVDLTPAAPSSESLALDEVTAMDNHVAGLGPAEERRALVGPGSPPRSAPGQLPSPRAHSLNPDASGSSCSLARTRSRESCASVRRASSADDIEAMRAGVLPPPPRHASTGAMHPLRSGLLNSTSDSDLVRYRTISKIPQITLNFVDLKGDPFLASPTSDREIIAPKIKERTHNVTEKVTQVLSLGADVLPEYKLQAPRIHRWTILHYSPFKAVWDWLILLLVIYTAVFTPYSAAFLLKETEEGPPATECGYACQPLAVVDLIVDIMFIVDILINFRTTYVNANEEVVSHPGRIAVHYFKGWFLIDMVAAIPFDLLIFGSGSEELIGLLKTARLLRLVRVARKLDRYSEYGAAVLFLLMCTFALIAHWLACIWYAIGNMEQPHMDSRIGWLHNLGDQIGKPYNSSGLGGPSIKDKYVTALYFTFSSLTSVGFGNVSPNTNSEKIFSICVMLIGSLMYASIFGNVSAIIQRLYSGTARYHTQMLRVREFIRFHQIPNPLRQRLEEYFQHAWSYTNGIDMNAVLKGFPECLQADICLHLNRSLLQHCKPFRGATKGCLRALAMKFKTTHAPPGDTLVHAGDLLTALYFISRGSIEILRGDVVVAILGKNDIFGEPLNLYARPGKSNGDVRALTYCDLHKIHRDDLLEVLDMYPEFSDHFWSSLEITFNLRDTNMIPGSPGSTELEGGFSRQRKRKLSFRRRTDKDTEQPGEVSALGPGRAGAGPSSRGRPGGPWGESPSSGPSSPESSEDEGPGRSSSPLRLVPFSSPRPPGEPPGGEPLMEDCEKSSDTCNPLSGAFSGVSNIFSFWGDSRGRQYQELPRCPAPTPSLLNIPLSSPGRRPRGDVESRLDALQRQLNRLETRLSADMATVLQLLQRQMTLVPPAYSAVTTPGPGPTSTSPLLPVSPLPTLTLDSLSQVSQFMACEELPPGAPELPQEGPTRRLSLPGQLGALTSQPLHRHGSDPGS

For `O=C(O)[C@@H](CO)NCc1cc(Cl)c(OCc2cccc(-c3ccccc3)c2Br)cc1OCc1ccc2nonc2c1`, the exposure AUC(0-t) – broadly, the area under the concentration-time curve up to a stated or last time point – at 24 h turned out to be 15.2 ng·h/mL in data set [1] and 860 ng·h/mL in data set [12]. The highest concentration (Cmax) (as a rule, the highest concentration seen after dosing) in [2] stood at 4.46 ng/mL; in [5] it was 2090 ng/mL. In [3], this compound showed an RLU of 1.81. For the same compound, in data set [4], the bioavailability (usually the share of a dose that reaches the circulation, judged against a reference dose that is usually intravenous) stood at 0.35%. Further, the outcome (in the data set with MC-38; in the data set with Jurkat; in the data set with CHO-K1; in data set [9]) was inactive. In addition, the half-life (commonly the time in which the quantity being followed falls by half) is 4.17 h in data set [6] and 4.04 h in [11]. In addition, in [7], the concentration for half-maximal inhibition (IC50) – broadly, the concentration that inhibits the measured activity by half – was over 30 µM. In data set [8], the clearance – broadly, the rate of elimination divided by the concentration – is 39.6 mL/min/kg. Further, the time of peak concentration (Tmax) (commonly the time at which the peak concentration occurs) in data set [10] came out at 2.33 h; in data set [13], 4.8 min.
